Here are results for five compounds from ChEMBL document CHEMBL1135651 (J Med Chem, 2002).

SMILES strings stand for the structures. Calls of active or inactive are those of the source. No cut-off for these calls is given here.

The subject of experiment [1] is Rattus norvegicus. Description: The percentage growth of paw after injection of carrageneen at a dose of 10 mg/kg dose. It is filed as functional. The essentials:
(§1)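 Wistar rats (250 g) given drug intraperitoneally, 10 or 30 mg/kg, from a 10 mg/mL DMSO solution. After 1 h, 0.1 mL 1% lambda carrageenan was injected into the right hind paw plantar region. At 3 h, rats were euthanized with nembutal (100 mg/kg) and paws cut at the ankle. Swelling was taken as % weight increase over the control paw. Mean ± SD, n = 6.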

The subject of experiment [2] is Rattus norvegicus. Put plainly: The percentage growth of paw after injection of carrageneen at a dose of 30 mg/kg dose. It is filed as functional. The essentials: as §1
For experiment [3], the target named is T1, Prostaglandin G/H synthase 2 (Homo sapiens) (UniProt P35354).
T1 sequence (whole entry): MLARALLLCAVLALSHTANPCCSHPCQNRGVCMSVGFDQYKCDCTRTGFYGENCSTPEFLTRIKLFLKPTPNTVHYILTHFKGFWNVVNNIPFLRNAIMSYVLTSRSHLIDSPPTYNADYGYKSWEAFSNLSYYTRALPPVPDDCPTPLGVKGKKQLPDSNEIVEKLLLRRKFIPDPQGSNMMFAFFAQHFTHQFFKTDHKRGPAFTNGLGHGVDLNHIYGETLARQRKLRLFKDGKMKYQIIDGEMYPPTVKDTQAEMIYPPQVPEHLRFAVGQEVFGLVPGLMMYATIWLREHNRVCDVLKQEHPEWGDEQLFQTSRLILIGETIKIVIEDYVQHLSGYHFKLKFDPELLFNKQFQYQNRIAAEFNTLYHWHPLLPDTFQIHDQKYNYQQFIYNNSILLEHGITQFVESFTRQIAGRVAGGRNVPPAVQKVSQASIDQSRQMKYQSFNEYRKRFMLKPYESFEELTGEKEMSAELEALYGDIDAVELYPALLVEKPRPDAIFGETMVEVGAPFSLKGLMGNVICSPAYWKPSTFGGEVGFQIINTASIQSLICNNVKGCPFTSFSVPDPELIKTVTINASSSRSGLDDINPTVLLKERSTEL
Put plainly: The inhibitory activity against cyclooxygenase Prostaglandin G/H synthase 2 (COX-2) measured as PGE-2 production after stimulation by lipopolysaccharide (LPS) using human Whole blood assay:NI means no inhibition.

The target of experiment [4] is T2, Prostaglandin G/H synthase 1 (Homo sapiens, UniProt P23219). Description: The inhibitory activity against Prostaglandin G/H synthase 1 measured as TXB2 production after blood coagulation using human Whole blood assay: NI means no inhibition. In outline: (§2)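 Human whole blood; COX-1 activity read as TXB2 produced during blood coagulation. Each drug run in triplicate over 100 to 0.01 μM. IC50 calculated from the concentration series. No inhibition at 100 μM recorded as ni.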

For experiment [5], the target named is T2, Prostaglandin G/H synthase 1. Description: The inhibitory activity against Prostaglandin G/H synthase 1 measured as TXB2 production after blood coagulation using human Whole blood assay.
Experiment [6] addresses T3, Prostaglandin G/H synthase 2 (Homo sapiens, UniProt P35354).
T3 sequence (P35354 whole entry): T1 sequence (whole entry)
Put plainly: The inhibitory activity against cyclooxygenase Prostaglandin G/H synthase 2 (COX-2) measured as PGE-2 production after stimulation by lipopolysaccharide (LPS) using human Whole blood assay.

In experiment [7] the test system is Rattus norvegicus. Description: The percentage growth of paw after injection of carrageneen at a dose of 30 mg/kg dose; Toxic. It is filed as functional, organism-based. On the set-up: dose 30 mg/kg. The essentials: as §1
Experiment [8] deals with T2, Prostaglandin G/H synthase 1. Description: The inhibitory activity against cyclooxygenase Prostaglandin G/H synthase 1 measured as TXB2 production after blood coagulation using human Whole blood assay: NI means no inhibition. The essentials: as §2

T2 sequence (P23219 whole entry): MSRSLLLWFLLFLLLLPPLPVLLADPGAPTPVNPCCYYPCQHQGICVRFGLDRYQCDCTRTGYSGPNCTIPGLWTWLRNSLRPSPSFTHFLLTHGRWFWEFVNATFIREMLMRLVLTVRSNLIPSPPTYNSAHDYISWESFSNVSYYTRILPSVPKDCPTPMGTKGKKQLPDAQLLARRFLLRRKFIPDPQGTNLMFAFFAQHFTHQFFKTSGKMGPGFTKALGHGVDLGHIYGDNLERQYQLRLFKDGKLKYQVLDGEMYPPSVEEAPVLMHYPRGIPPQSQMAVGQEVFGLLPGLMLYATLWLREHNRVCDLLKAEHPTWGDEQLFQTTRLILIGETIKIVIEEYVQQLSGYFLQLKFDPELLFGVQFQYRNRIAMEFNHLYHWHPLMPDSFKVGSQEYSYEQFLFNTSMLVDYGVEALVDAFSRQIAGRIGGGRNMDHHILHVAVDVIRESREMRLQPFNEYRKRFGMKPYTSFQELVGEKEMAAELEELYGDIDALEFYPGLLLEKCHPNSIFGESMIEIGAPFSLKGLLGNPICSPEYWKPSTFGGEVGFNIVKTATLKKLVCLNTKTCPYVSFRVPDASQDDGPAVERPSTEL

On to `CS(=O)(=O)Nc1ccc([N+](=O)[O-])cc1Oc1ccccc1` [NIMESULIDE], for which the figures for the Growth in experiment [1] and in experiment [2] were 58% and 54%, respectively.
Take `CS(=O)(=O)Nc1cccnc1Oc1ccccc1`: the inhibition result in experiment [3] and in experiment [4] was “inactive” in each case.
In general, IC50 refers to the concentration at which inhibition is half-maximal. Lower therefore signals higher potency. With `CS(=O)(=O)Nc1ccncc1Oc1ccccc1`, the IC50 came out at 4.9 µM in experiment [5] and 37.5 µM in experiment [6]. The Growth result in experiment [7] was “Toxic”.
For the compound `O=S(=O)(Nc1ccncc1Oc1ccccc1)C(F)(F)F`, the figures for the Growth in experiment [1] and in experiment [2] were 74.7% and 54.1%, respectively.
In the case of `CN(c1ccc([N+](=O)[O-])cc1Oc1ccccc1)S(C)(=O)=O`, the results for the Growth in experiment [1] and in experiment [2] were 84.6% and 65.6%, respectively. Besides, the NI result in experiment [8] was “inactive”.
